Assay results from ChEMBL document CHEMBL4130635, “2,4-Diaminoquinazolines as Dual Toll-like Receptor (TLR) 7/8 Modulators for the Treatment of Hepatitis B Virus” (J Med Chem, 2018).
Calls of active or inactive are those of the source. The rule behind the calls is not given here.

How the values were obtained:
Cynomolgus monkey [1] = experiment: Induction of ISG response in cynomolgus monkey plasma assessed as upregulation of Oas1b mRNA expression at 3 mg/kg, po after 24 hrs by Fluidigm RT-qPCR analysis (reference value: 1); type: functional, Macaca fascicularis
Outline: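 Cynomolgus monkeys, single oral doses of 1, 3, 9 and 30 mg/kg with a planned 2-week wash-out between doses. Systemic ISG (ISG15, Mx1, OAS1) mRNA was measured by Fluidigm RT-qPCR at 1, 2, 4, 8 and 24 h postdose.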

Liver [2] = experiment: Proinflammatory activity in C57BL/6J mouse liver assessed as TNFalpha levels at 30 mg/kg, po by multiplex assay (reference value: 15 pg/g); type: functional
Liver [3] = experiment: Induction of IFNalpha levels in C57BL/6J mouse liver at 0.3 mg/kg, po by ELISA (reference value: 30 pg/g); type: functional
[4] = Cmax in C57BL/6J mouse plasma at 10 mg/kg, po by LC-MS analysis; type: ADME, organism-based; parameters: dose 10 mg/kg, route oral
Outline: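 Healthy C57BL/6 mice, groups of 15, given a single oral dose (0.3, 1, 3, 10 or 30 mg/kg) in 20% HP-β-CD. Blood drawn at 0.5 h. Three mice per group sacrificed at 0.5, 1, 2, 4 or 7 h, and compound in plasma and liver measured by LC−MS. Values rounded to whole numbers.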

[5] = molecular target: TLR7 and TLR8 (Homo sapiens) (UniProt Q9NYK1+Q9NR97); experiment: Agonist activity at TLR7/8 in human PBMCs co-cultured with primary human hepatocytes infected with HBV genotype C for 12 days assessed as increase in CXCL10 levels up to 5 uM measured after 42 days
Cynomolgus monkey [6] = experiment: Effect on cytokine profile in cynomolgus monkey plasma assessed as IP10 levels at 1 mg/kg, po after 24 hrs by Luminex assay (reference value: 18.5 pg/ml); type: functional, Macaca fascicularis
Outline: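 Healthy cynomolgus monkeys given single oral doses of 1, 3, 9 and 30 mg/kg, with a 2-week wash-out planned between doses. Systemic cytokine levels in plasma were sampled at 0.5, 1, 2, 4, 9 and 24 h postdose.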

Plasma [7] = experiment: Proinflammatory activity in C57BL/6J mouse plasma assessed as CXCL-1 levels at 30 mg/kg, po by multiplex assay (reference value: 230 pg/ml); type: functional
Liver [8] = experiment: Effect on cytokine profile in C57BL/6J mouse liver assessed as IFNgamma levels at 3 mg/kg, po by multiplex assay; type: functional
Outline: (§1)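 Single oral gavage in 20% HP-β-CD to healthy C57BL/6 mice, groups of 15 at 0.3, 1, 3, 10 or 30 mg/kg. Three mice per group sacrificed at 0.5, 1, 2, 4 or 7 h. Plasma and liver cytokines by multiplex, maximum level reported, rounded to nearest multiple of 5.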

Plasma [9] = experiment: Effect on cytokine profile in C57BL/6J mouse plasma assessed as IL-12p70 levels at 0.3 mg/kg, po by multiplex assay (reference value: 560 pg/ml); type: functional; outline: as §1
Cynomolgus monkey [10] = experiment: Upregulation of Tlr7 expression in cynomolgus monkey plasma at 1 mg/kg, po after 24 hrs by Fluidigm RT-qPCR analysis (reference value: 1.8); type: functional, Macaca fascicularis
Plasma [11] = experiment: Proinflammatory activity in C57BL/6J mouse plasma assessed as TNFalpha levels at 3 mg/kg, po by multiplex assay (reference value: 70 pg/ml); type: functional
Cynomolgus monkey [12] = experiment: Activation of Kupffer cells in cynomolgus monkey liver at 30 mg/kg, po after 72 hrs by CD68 staining-based immunohistochemical analysis; type: functional, organism-based; conditions: Macaca fascicularis
Outline: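 Three 2.5-year-old male naive cynomolgus monkeys were dosed orally at 30 mg/kg and euthanized 72 h later. FFPE liver sections were stained for CD68 by IHC, alongside sections from unrelated control animals. Positive cells were counted over a 30 mm² area and expressed per mm². Statistics used a one-tailed t test with Welch correction.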

[13] = AUC (0 to last) in cynomolgus monkey plasma at 1 mg/kg, po by LC-MS analysis; type: ADME, organism-based, Macaca fascicularis; parameters: dose 1 mg/kg, time 0 - last, route oral
Outline: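 Healthy cynomolgus monkeys received single oral doses of 1, 3, 9 and 30 mg/kg, with a 2-week wash-out between doses. Systemic compound concentrations were measured by LC–MS at 0.25, 0.5, 1, 2, 4, 8 and 24 h postdose.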

Liver [14] = experiment: Effect on cytokine profile in C57BL/6J mouse liver assessed as IL-12p70 levels at 3 mg/kg, po by multiplex assay (reference value: 5 pg/g); type: functional, organism-based; outline: as §1
Plasma [15] = experiment: Proinflammatory activity in C57BL/6J mouse plasma assessed as TNFalpha levels at 0.3 mg/kg, po by multiplex assay (reference value: 70 pg/ml); type: functional, organism-based
Cynomolgus monkey [16] = experiment: Proinflammatory activity in cynomolgus monkey plasma assessed as IL-6 levels at 9 mg/kg, po after 24 hrs by Luminex assay (reference value: 80 pg/ml); type: functional, Macaca fascicularis
Liver [17] = experiment: Induction of IFNalpha levels in C57BL/6J mouse liver at 30 mg/kg, po by ELISA (reference value: 30 pg/g); type: functional
Liver [18] = experiment: Proinflammatory activity in C57BL/6J mouse liver assessed as CXCL-1 levels at 1 mg/kg, po by multiplex assay (reference value: 25 pg/g); type: functional
[19] = Stability in dog hepatocytes assessed compound turnover at 1 uM after 60 mins; type: ADME, cell-based, Canis lupus familiaris, Hepatocyte; conditions: read-out: Drug metabolism

SMILES: CCC[C@@H](CCO)Nc1nc(N)nc2c(F)cccc12
- fold change (FC) (Cynomolgus monkey [1]): 265
- Activity (Liver [2]): 13600 pg/g
- Activity (Liver [3]): 100 pg/g
- Cmax [4]: 148 ng/mL
- Activity [5]: Active
- Activity (Cynomolgus monkey [6]): 1690 pg/mL
- Activity (Plasma [7]): >10000 pg/mL
- Activity (Liver [8]): 150 pg/g
- Activity (Plasma [9]): 470 pg/mL
- fold change (FC) (Cynomolgus monkey [10]): 4.8
- Activity (Plasma [11]): 1665 pg/mL
- Activity (Cynomolgus monkey [12]): Active
- AUC(0-t) [13]: 75 ng·h/mL
- Activity (Liver [14]): Below limit of detection
- Activity (Plasma [15]): Below limit of detection
- Activity (Cynomolgus monkey [16]): 2265 pg/mL
- Activity (Liver [17]): 955 pg/g
- Activity (Liver [18]): 6755 pg/g
- metabolised at 1 h, 1 µM [19]: 77%
